Screening data (PubChem)
A selection: hits, their analogues and other compounds. The true share with any hit is near 5.8%.
Cav32 inh: Cav3.2 calcium influx blockers – cell-based, Fluo-4 calcium fluorescence, FDSS, MLSMR library, primary screen; Voltage-dependent T-type calcium channel subunit alpha-1H (Homo sapiens), O95180; B-score at 10 µM; 4% of 100,000 active; Cav3.2-expressing cells; active compounds read low;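 active = single-dose well whose peak fluorescence ratio is a statistical outlier from its plate by either plate-standardised score or position-corrected B-score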
FAK blocker: FAK kinase inhibitors, primary screen, biochemical; 0.84% of 97,000 active; biochemical FAK kinase activity assay; inhibition, %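 (tested at 7 µM)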; Focal adhesion kinase 1 (Homo sapiens), Q05397; in the data active = inhibition above about 19%
Target sequence (Q05397 whole entry, looked up): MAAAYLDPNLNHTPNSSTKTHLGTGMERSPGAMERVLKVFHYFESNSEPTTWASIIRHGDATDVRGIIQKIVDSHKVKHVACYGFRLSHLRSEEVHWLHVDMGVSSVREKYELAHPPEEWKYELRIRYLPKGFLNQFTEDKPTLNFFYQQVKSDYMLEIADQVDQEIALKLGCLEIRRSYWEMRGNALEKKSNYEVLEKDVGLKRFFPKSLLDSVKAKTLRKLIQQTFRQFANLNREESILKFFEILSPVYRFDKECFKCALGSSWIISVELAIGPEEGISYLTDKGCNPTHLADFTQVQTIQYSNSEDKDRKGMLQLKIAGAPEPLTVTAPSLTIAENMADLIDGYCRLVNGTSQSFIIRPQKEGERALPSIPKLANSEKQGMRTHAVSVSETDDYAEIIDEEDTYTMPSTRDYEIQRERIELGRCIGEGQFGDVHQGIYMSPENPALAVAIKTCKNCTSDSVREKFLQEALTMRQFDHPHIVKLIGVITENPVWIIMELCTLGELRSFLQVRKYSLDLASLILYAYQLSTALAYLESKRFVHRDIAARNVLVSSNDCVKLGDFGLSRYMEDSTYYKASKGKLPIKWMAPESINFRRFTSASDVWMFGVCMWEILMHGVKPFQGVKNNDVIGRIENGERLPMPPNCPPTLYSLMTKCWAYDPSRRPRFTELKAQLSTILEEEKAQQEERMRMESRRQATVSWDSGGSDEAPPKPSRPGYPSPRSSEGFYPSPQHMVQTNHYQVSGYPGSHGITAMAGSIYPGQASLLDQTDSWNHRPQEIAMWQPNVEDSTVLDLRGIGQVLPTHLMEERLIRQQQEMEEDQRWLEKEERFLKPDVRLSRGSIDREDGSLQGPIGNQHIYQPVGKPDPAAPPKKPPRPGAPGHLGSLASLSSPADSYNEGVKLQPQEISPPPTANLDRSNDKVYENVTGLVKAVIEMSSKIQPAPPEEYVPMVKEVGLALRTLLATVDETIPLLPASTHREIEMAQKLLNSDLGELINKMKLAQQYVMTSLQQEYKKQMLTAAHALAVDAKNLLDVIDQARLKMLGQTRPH
HIV Rev-RRE inh: HIV-1 Rev-RRE binding inhibitors, primary screen, biochemical, FRET, protein-RNA interaction; Rev peptide-RRE RNA binding; inhibition, % at 8 µM; 0.79% of 97,000 active; AID 704, 2007;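 active = inhibition above the screen-wide mean plus 3 SD, cut at about 35% in these data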
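Assay system: Labelled RRE RNA duplex and labelled Rev peptide | Times: 5 min preincubation and 15 min binding, 25 °C | Detection: FRET, ex 480 nm, em 540 and 671 nm | Evaluation: % inhibition of FRET ratio versus controls | Benchmarks: DMSO wells as 0% and neomycin B wells as 100% inhibition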
Pyk2 oligo antag: antagonists of Pyk2 self-association, primary screen, Q293 cells, FERM NanoBiT luminescence, HTS. active compounds read low. 0.83% of 99,000 active. z-score (the deposit names both 25 µM and 10 µM). AID 1347419, 2020;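 active = Z-score of -3 or lower, scaled per plate to the spread of control and sample wells; inactive = z-score above -3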;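 note: negative z-score means lost luminescence so less FERM oligomerization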
PLK1 PBD inh: Plk1 polo box domain binding inhibitors, primary screen, biochemical, fluorescence polarization | AID 693, 2007 | Serine/threonine-protein kinase PLK1 (Homo sapiens), P53350 | 0.13% of 97,000 active | inhibition, %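 (tested at about 20 µM)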 | Plk1 PBD phosphopeptide binding; in the data active = inhibition above about 34%, passing the limit was not always enough
PLK1 kinase inh: human PLK1 kinase inhibitors, primary screen, biochemical, TR-FRET; 0.53% of 97,000 active; recombinant PLK1 kinase, TR-FRET peptide phosphorylation; inhibition, % at 10 µM;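 active = inhibition of 50% or more in the single-concentration screen; inactive = inhibition below 50%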
A number is an active result; [ ] = another dose, or the depositor's remark.

What do the screens show for `Cc1cc(C)c(NC(=O)c2ccc(CN3CCc4ccccc4C3)cc2)c(C)c1`?
Cav32 inh: -4.3; FAK blocker: inactive; HIV Rev-RRE inh: inactive; Pyk2 oligo antag: inactive; PLK1 PBD inh: inactive; PLK1 kinase inh: inactive

What do the screens show for `C/C(=N/Oc1nc(C)cc(C)n1)c1ccc(F)cc1`?
Cav32 inh: inactive; FAK blocker: inactive; HIV Rev-RRE inh: inactive; Pyk2 oligo antag: inactive; PLK1 PBD inh: inactive; PLK1 kinase inh: inactive

How did CCOC(=O)Cc1csc(NS(=O)(=O)c2ccc(F)cc2)n1 do in these assays?
Cav32 inh: inactive; FAK blocker: inactive; HIV Rev-RRE inh: inactive; Pyk2 oligo antag: inactive; PLK1 PBD inh: inactive; PLK1 kinase inh: inactive

Results for CN(CC1CCCO1)S(=O)(=O)c1ccc(C(=O)Nc2nc3cc4c(cc3s2)OCO4)cc1 (stereo unspecified) ?
FAK blocker: inactive; HIV Rev-RRE inh: inactive; PLK1 PBD inh: inactive; PLK1 kinase inh: inactive

How did Cn1c(SCc2ccccc2)nnc1-c1c[nH]c2ccccc12 do in these assays?
Cav32 inh: inactive; FAK blocker: inactive; HIV Rev-RRE inh: inactive; PLK1 PBD inh: inactive; PLK1 kinase inh: inactive

What do the screens show for `CCSc1nnc(NC(=O)CSc2c(Cl)cccc2Cl)s1`?
Cav32 inh: inactive; FAK blocker: inactive; HIV Rev-RRE inh: inactive; Pyk2 oligo antag: -3.18; PLK1 PBD inh: inactive; PLK1 kinase inh: inactive

How did CN1/C(=C\C(=O)COC(=O)CN2C(=O)C3CC=CCC3C2=O)C(C)(C)c2ccccc21 (stereo unspecified) do in these assays?
Cav32 inh: inactive; FAK blocker: inactive; HIV Rev-RRE inh: inactive; Pyk2 oligo antag: inactive; PLK1 PBD inh: inactive; PLK1 kinase inh: inactive

Results for Cc1ccc(C(=O)NCC2(c3ccccc3)CCCC2)cc1 ?
Cav32 inh: -3.87; FAK blocker: inactive; HIV Rev-RRE inh: inactive; Pyk2 oligo antag: inactive; PLK1 PBD inh: inactive; PLK1 kinase inh: inactive

How did C=C(C)Cn1c(-c2ccc(OC)cc2)nc2ccccc21 do in these assays?
Cav32 inh: -5; FAK blocker: inactive; HIV Rev-RRE inh: inactive; Pyk2 oligo antag: inactive; PLK1 PBD inh: inactive; PLK1 kinase inh: inactive

How did CCOC(=O)c1c(C)c(-c2ccccc2)n(CC(=O)NCCC(C)C)c1C do in these assays?
Cav32 inh: inactive; FAK blocker: inactive; HIV Rev-RRE inh: inactive; PLK1 PBD inh: inactive; PLK1 kinase inh: inactive

Results for Cn1c(=O)c(C(=O)CSc2nnc(Nc3ccccc3)s2)c(N)n(Cc2ccccc2)c1=O ?
Cav32 inh: inactive; FAK blocker: inactive; HIV Rev-RRE inh: inactive; Pyk2 oligo antag: inactive; PLK1 PBD inh: inactive; PLK1 kinase inh: inactive

How did CCc1nnc(NC(=O)CSc2nnc(Cc3ccccc3)n2-c2ccccc2)s1 do in these assays?
Cav32 inh: -4.52; FAK blocker: inactive; HIV Rev-RRE inh: inactive; Pyk2 oligo antag: inactive; PLK1 PBD inh: inactive; PLK1 kinase inh: inactive

What do the screens show for `CC(C)c1ccc(C2C(C#N)=C(N)N3C(=C2C#N)Sc2ccccc23)cc1` (stereo unspecified)?
Cav32 inh: inactive; FAK blocker: inactive; HIV Rev-RRE inh: 56; PLK1 PBD inh: inactive; PLK1 kinase inh: inactive

What do the screens show for `COC(=O)c1c(NC(=O)CSc2nnc(-c3ccco3)n2Cc2ccccc2)sc(C)c1C`?
Cav32 inh: -4.5; FAK blocker: inactive; HIV Rev-RRE inh: inactive; Pyk2 oligo antag: inactive; PLK1 PBD inh: inactive; PLK1 kinase inh: inactive

How did Nc1nc(SCc2ccc(Cl)cc2)[nH]c(=O)c1-c1ccccc1 do in these assays?
Cav32 inh: inactive; FAK blocker: inactive; HIV Rev-RRE inh: inactive; Pyk2 oligo antag: inactive; PLK1 PBD inh: inactive; PLK1 kinase inh: inactive

How did CN(C)c1ccc(/C=C2/C(=O)N(c3ccc([N+](=O)[O-])cc3)N=C2N2CCOCC2)cc1 do in these assays?
FAK blocker: inactive; HIV Rev-RRE inh: inactive; PLK1 PBD inh: inactive; PLK1 kinase inh: inactive

How did CC1(c2nnc(-c3ccncc3)o2)CC(c2ccccc2)=NO1 (stereo unspecified) do in these assays?
Cav32 inh: inactive

What do the screens show for `CCc1cc2c(=O)c(-c3ccc4c(c3)OCCO4)coc2cc1OC(=O)c1ccco1`?
Cav32 inh: inactive; FAK blocker: inactive; HIV Rev-RRE inh: inactive; Pyk2 oligo antag: -3.5; PLK1 PBD inh: inactive; PLK1 kinase inh: inactive

How did COc1ccccc1NC(=O)N1CCc2[nH]c3ccc(Cl)cc3c2C1 do in these assays?
Cav32 inh: -5.12; FAK blocker: inactive; HIV Rev-RRE inh: inactive; Pyk2 oligo antag: inactive; PLK1 PBD inh: inactive; PLK1 kinase inh: inactive

How did COc1ccc(-c2cnc(SCC(=O)Nc3ccc4c(c3)OCO4)n2Cc2ccco2)cc1 do in these assays?
Cav32 inh: -4.1; FAK blocker: inactive; HIV Rev-RRE inh: inactive; Pyk2 oligo antag: inactive; PLK1 PBD inh: inactive; PLK1 kinase inh: inactive

How did CCOC(=O)c1c(C)sc2c1N(C(=O)CN1CCOCC1)c1cc(Cl)ccc1S2 do in these assays?
FAK blocker: inactive; HIV Rev-RRE inh: inactive; Pyk2 oligo antag: inactive; PLK1 PBD inh: inactive; PLK1 kinase inh: inactive

Results for Cc1ccc(NC(=O)CSCC(=O)N2c3ccccc3CCc3ccccc32)cc1 ?
Cav32 inh: -4.9; FAK blocker: inactive; HIV Rev-RRE inh: inactive; Pyk2 oligo antag: inactive; PLK1 PBD inh: inactive; PLK1 kinase inh: inactive

What do the screens show for `COc1ccc(NC(=O)CSc2nnc(Cc3cccn3C)n2-c2ccc(F)cc2)cc1OC`?
Cav32 inh: inactive; FAK blocker: inactive; HIV Rev-RRE inh: inactive; PLK1 PBD inh: inactive; PLK1 kinase inh: inactive

What do the screens show for `CN1CCN(C(=S)Nc2cc([N+](=O)[O-])ccc2Cl)CC1`?
Pyk2 oligo antag: inactive

Results for O=C(NCCN1C(=O)C2C3C=CC(C3)C2C1=O)Nc1ccccc1 (stereo unspecified) ?
Cav32 inh: inactive; FAK blocker: inactive; HIV Rev-RRE inh: inactive; PLK1 PBD inh: inactive; PLK1 kinase inh: 67.2

What do the screens show for `CCOc1ccccc1CNn1nnnc1N`?
Cav32 inh: inactive; FAK blocker: inactive; HIV Rev-RRE inh: inactive; Pyk2 oligo antag: inactive; PLK1 PBD inh: inactive; PLK1 kinase inh: inactive

How did CSc1nnc(C)c(/C=C/Nc2ccc(C)cc2)n1 do in these assays?
Cav32 inh: inactive; FAK blocker: inactive; HIV Rev-RRE inh: 109.5[fluorescence artefact?]; Pyk2 oligo antag: inactive; PLK1 PBD inh: inactive; PLK1 kinase inh: inactive

Results for CCOc1ccc(S(=O)(=O)N2CCN(C(=O)c3cc4c(s3)CCCC4)CC2)cc1 ?
Pyk2 oligo antag: inactive

How did N#Cc1ccc2ccn(CC(=O)NCc3ccccc3)c2c1 do in these assays?
Cav32 inh: inactive; FAK blocker: inactive; HIV Rev-RRE inh: inactive; Pyk2 oligo antag: inactive; PLK1 PBD inh: inactive; PLK1 kinase inh: inactive

Results for Cc1csc(NC(=O)C(Cc2ccccc2)n2cccc2)n1 (stereo unspecified) ?
Cav32 inh: -4.92; FAK blocker: inactive; HIV Rev-RRE inh: inactive; PLK1 PBD inh: inactive; PLK1 kinase inh: inactive

What do the screens show for `N#CC(c1cccc(Cl)c1)c1ccc2c(C(F)(F)F)cc(C(F)(F)F)nc2n1` (stereo unspecified)?
Cav32 inh: -9.2; FAK blocker: inactive; HIV Rev-RRE inh: inactive; Pyk2 oligo antag: inactive; PLK1 PBD inh: inactive; PLK1 kinase inh: inactive
